Experimental data taken from ChEMBL document CHEMBL5705885, “CYT387, a selective JAK1/JAK2 inhibitor: in vitro assessment of kinase selectivity and preclinical studies using cell lines and primary cells from polycythemia vera patients” (Leukemia, 2009).

Legend:
[1] = molecular target: Dual specificity tyrosine-phosphorylation-regulated kinase 1A (Homo sapiens, UniProt Q13627); assay: Inhibition of DYRK1A (unknown origin)
[2] = molecular target: Tyrosine-protein kinase JAK1 (Homo sapiens) (UniProt P23458); details: dose 100.0 nM
[3] = molecular target: Fibroblast growth factor receptor 3 (Homo sapiens, UniProt P22607); assay: Inhibition of FGFR3 (unknown origin)
Sequence of Fibroblast growth factor receptor 3 (P22607 whole entry): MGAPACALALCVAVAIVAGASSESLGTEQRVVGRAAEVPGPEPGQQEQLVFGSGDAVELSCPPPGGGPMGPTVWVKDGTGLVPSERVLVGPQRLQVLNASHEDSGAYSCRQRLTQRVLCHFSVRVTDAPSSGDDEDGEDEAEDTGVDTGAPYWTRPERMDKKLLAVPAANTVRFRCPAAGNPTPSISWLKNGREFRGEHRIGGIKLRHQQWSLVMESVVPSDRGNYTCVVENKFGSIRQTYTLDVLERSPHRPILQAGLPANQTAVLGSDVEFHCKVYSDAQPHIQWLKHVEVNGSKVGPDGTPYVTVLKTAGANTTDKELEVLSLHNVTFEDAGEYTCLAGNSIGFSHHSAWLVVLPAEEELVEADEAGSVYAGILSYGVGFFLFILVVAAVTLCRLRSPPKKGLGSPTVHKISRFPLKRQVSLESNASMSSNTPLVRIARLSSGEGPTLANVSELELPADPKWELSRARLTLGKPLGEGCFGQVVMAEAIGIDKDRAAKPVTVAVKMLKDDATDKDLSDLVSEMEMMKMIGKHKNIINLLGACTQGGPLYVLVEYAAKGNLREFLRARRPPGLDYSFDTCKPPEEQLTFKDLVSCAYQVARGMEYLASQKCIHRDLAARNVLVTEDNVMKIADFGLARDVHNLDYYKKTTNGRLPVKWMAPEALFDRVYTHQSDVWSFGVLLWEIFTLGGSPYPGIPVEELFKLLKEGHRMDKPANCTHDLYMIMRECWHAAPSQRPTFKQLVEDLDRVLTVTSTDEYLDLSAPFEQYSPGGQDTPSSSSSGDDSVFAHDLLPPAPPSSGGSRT

[4] = molecular target: Serine/threonine-protein kinase PAK 4 (Homo sapiens, UniProt O96013); details: dose 100.0 nM
[5] = molecular target: Testis-specific serine/threonine-protein kinase 1 (Homo sapiens) (UniProt Q9BXA7); details: dose 100.0 nM
Sequence of Testis-specific serine/threonine-protein kinase 1 (Homo sapiens) (Q9BXA7 whole entry): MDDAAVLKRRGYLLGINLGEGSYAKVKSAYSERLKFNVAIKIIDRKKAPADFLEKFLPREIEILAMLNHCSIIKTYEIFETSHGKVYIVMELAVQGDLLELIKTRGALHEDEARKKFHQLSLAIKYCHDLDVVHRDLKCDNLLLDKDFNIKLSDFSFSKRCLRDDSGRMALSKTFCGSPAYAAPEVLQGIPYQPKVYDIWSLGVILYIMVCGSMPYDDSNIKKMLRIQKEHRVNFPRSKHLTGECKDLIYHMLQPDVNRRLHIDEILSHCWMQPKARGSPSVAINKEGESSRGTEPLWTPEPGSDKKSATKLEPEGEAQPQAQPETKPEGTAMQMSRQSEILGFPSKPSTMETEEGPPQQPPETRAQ

[6] = molecular target: Proto-oncogene tyrosine-protein kinase Src (Homo sapiens, UniProt P12931); assay: Inhibition of SRC (unknown origin)
[7] = molecular target: Serine/threonine-protein kinase D1 (Homo sapiens) (UniProt Q15139); details: dose 100.0 nM
[8] = molecular target: Signal transducer and activator of transcription 5A (Homo sapiens) (UniProt P42229); assay: Inhibition of STAT5 phosphorylation in human HEL cells by Western blot analysis; format: cell-based; details: dose <= 1.0 µM
Procedure, shortened: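 HEL cells were starved overnight in RPMI with 1% FCS, then exposed to compound for 2 h at 37 °C. Cells were lysed in RIPA buffer (50 mM HEPES pH 7.4, 150 mM NaCl, 1% Triton X-100, deoxycholate, 0.1% SDS) with protease and phosphatase inhibitors. Protein was quantified by Bradford assay and blots were developed by chemiluminescence. Membranes were stripped and reprobed for total STAT5.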

[9] = molecular target: Mitogen-activated protein kinase 10 (Homo sapiens) (UniProt P53779); details: dose 100.0 nM
[10] = molecular target: Vascular endothelial growth factor receptor 2 (Homo sapiens, UniProt P35968); details: dose 100.0 nM
BaF3 = assay: Antiproliferative activity against mouse BaF3 cells harboring JAK2V617F mutant measured after 72 hrs by Alamar blue staining based analysis; format: functional, cell-based; details: BaF3, 72 h
Procedure, shortened: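 Ba/F3 murine cells expressing JAK2V617F or MPLW515L. Compound stocks in DMSO were diluted into culture medium. After 72 h at 37 °C in 5% CO2, proliferation was quantified with the Alamar Blue assay.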

[11] = molecular target: Cyclin-dependent kinase 5/CDK5 activator 1 (Homo sapiens) (UniProt Q00535+Q15078); details: dose 100.0 nM
[12] = molecular target: Serine/threonine-protein kinase PLK3 (Homo sapiens, UniProt Q9H4B4); details: dose 100.0 nM
[13] = molecular target: Mitogen-activated protein kinase 11 (Homo sapiens, UniProt Q15759); assay: Inhibition of MAPK11 (unknown origin)
[14] = molecular target: Beta-adrenergic receptor kinase 1 (Homo sapiens, UniProt P25098); assay: Inhibition of ADRBK1 (unknown origin)
[15] = molecular target: Serine/threonine-protein kinase N1 (Homo sapiens, UniProt Q16512); assay: Inhibition of PKN1 (unknown origin)
[16] = molecular target: Macrophage-stimulating protein receptor (Homo sapiens, UniProt Q04912); assay: Inhibition of MST1R (unknown origin)
[17] = molecular target: Inhibitor of nuclear factor kappa-B kinase subunit beta (Homo sapiens, UniProt O14920); assay: Inhibition of IKBKB (unknown origin)
[18] = molecular target: Ephrin type-B receptor 1 (Homo sapiens) (UniProt P54762); details: dose 100.0 nM
Sequence of Ephrin type-B receptor 1 (Homo sapiens) (P54762 whole entry): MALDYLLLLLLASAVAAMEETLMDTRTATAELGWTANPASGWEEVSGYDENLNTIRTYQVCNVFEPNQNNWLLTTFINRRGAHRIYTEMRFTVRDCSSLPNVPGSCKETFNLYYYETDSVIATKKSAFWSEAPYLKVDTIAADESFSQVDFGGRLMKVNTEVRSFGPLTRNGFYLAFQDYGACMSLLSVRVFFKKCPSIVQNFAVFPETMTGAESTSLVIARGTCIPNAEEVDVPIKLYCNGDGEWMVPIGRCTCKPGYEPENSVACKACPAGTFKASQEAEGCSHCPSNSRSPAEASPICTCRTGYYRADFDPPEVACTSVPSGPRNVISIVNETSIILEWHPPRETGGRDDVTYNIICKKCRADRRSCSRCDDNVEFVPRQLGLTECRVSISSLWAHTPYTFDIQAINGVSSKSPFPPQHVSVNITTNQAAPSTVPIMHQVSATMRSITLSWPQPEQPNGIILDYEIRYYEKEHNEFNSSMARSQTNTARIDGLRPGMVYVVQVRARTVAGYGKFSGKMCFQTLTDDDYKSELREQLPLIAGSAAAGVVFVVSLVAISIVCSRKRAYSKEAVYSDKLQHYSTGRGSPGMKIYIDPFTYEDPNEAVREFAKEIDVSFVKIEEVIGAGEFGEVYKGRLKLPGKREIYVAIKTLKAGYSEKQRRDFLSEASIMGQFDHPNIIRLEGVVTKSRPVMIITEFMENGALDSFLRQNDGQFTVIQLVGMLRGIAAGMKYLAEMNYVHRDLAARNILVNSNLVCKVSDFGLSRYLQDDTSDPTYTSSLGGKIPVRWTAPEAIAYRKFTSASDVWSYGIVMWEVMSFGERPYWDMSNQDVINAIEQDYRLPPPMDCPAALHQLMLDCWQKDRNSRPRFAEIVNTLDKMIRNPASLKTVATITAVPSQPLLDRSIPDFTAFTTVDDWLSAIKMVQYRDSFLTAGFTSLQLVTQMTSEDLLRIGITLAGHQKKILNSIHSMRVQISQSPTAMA

SRSF protein kinase 3 = SRSF protein kinase 3 (Homo sapiens, UniProt Q9UPE1); assay: Inhibition of STK23 (unknown origin)
[19] = molecular target: T1, Serine/threonine-protein kinase MARK1 (Homo sapiens, UniProt Q9P0L2); details: dose 100.0 nM
[20] = molecular target: Serine/threonine-protein kinase D2 (Homo sapiens, UniProt Q9BZL6); assay: Inhibition of PRKD2 (unknown origin)
[21] = molecular target: Tyrosine-protein kinase Fyn (Homo sapiens, UniProt P06241); assay: Inhibition of FYN (unknown origin)
Sequence of Tyrosine-protein kinase Fyn (P06241 whole entry): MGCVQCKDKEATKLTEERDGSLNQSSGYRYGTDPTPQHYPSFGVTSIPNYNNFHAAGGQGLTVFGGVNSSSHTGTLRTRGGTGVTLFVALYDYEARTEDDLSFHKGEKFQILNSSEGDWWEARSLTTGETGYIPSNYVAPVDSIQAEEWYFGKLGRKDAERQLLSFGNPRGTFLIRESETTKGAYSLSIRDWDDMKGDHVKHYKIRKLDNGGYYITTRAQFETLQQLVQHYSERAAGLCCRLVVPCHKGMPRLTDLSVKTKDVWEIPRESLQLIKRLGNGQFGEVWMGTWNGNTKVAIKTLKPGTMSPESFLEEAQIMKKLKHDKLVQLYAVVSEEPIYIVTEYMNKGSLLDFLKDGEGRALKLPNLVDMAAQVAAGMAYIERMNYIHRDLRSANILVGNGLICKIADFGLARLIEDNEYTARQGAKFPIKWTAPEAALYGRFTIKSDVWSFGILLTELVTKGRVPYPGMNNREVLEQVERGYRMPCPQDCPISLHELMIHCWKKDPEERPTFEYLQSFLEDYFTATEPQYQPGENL

[22] = molecular target: Serine/threonine-protein kinase Sgk1 (Homo sapiens, UniProt O00141); assay: Inhibition of SGK (unknown origin)
[23] = molecular target: Serine/threonine-protein kinase 25 (Homo sapiens, UniProt O00506); assay: Inhibition of STK25 (unknown origin)
[24] = molecular target: Serine/threonine-protein kinase BRSK1 (Homo sapiens) (UniProt Q8TDC3); details: dose 100.0 nM
[25] = molecular target: Serine/threonine-protein kinase 26 (Homo sapiens, UniProt Q9P289); assay: Inhibition of MST4 (unknown origin)
[26] = molecular target: Receptor tyrosine-protein kinase erbB-2 (Homo sapiens, UniProt P04626); assay: Inhibition of ERBB2 (unknown origin)
[27] = molecular target: Tyrosine-protein kinase Mer (Homo sapiens) (UniProt Q12866); details: dose 100.0 nM
[28] = molecular target: Casein kinase I isoform gamma-2 (Homo sapiens, UniProt P78368); assay: Inhibition of CSNK1G2 (unknown origin)
[29] = molecular target: Tyrosine-protein kinase Fer (Homo sapiens, UniProt P16591); assay: Inhibition of FER (unknown origin)
[30] = molecular target: Serine/threonine-protein kinase D3 (Homo sapiens) (UniProt O94806); details: dose 100.0 nM
[31] = molecular target: Insulin-like growth factor 1 receptor (Homo sapiens, UniProt P08069); assay: Inhibition of IGF1R (unknown origin)
Sequence of Insulin-like growth factor 1 receptor (P08069 31-736 limits assumed): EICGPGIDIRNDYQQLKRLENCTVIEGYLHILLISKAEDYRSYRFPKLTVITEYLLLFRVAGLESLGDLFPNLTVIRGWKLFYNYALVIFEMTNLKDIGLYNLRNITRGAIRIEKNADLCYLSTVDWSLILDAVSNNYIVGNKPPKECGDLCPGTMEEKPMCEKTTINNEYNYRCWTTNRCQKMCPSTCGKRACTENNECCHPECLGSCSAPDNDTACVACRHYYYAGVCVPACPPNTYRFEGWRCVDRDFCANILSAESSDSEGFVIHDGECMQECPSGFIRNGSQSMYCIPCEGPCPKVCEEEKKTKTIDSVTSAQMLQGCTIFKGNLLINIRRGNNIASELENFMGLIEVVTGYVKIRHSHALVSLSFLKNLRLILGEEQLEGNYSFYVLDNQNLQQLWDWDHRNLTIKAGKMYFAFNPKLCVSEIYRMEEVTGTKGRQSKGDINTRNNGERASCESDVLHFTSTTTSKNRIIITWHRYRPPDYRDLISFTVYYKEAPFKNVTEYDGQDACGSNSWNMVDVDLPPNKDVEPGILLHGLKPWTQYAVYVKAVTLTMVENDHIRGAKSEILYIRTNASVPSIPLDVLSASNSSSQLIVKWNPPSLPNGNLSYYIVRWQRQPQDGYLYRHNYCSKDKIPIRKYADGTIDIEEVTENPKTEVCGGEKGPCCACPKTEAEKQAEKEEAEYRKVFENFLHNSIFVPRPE
Sequence of Insulin-like growth factor 1 receptor (P08069 741-1367 limits assumed): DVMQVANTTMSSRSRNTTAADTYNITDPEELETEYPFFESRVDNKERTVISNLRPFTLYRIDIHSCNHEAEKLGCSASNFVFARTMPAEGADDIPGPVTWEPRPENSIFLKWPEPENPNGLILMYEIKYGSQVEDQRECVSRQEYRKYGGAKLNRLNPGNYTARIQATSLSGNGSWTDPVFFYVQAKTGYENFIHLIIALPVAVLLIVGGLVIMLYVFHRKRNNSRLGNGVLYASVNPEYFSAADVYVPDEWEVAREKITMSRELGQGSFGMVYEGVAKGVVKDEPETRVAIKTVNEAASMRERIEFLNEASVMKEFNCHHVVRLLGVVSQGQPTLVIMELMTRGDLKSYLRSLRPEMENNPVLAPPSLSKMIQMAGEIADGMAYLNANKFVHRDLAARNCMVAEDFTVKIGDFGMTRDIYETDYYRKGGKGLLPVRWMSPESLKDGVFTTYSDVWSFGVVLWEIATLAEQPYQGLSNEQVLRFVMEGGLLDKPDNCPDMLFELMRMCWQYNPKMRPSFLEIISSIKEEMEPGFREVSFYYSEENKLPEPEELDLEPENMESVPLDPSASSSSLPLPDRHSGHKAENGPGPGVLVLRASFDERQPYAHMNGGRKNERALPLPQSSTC

[32] = molecular target: Fibroblast growth factor receptor 1 (Homo sapiens, UniProt P11362); assay: Inhibition of FGFR1 (unknown origin)
[33] = molecular target: Signal transducer and activator of transcription 3 (Homo sapiens) (UniProt P40763); assay: Inhibition of STAT3 phosphorylation in human HEL cells by Western blot analysis; format: cell-based; details: dose 0.1-5 µM
[34] = molecular target: T1, Serine/threonine-protein kinase MARK1; assay: Inhibition of MARK1 (unknown origin)
Ephrin type-A receptor 3 = Ephrin type-A receptor 3 (Homo sapiens, UniProt P29320); assay: Inhibition of EPHA3 (unknown origin)
[35] = molecular target: Mitogen-activated protein kinase kinase kinase kinase 2 (Homo sapiens, UniProt Q12851); assay: Inhibition of MAP4K2 (unknown origin)
[36] = molecular target: Muscle, skeletal receptor tyrosine-protein kinase (Homo sapiens, UniProt O15146); assay: Inhibition of MUSK (unknown origin)
Sequence of Muscle, skeletal receptor tyrosine-protein kinase (O15146 whole entry): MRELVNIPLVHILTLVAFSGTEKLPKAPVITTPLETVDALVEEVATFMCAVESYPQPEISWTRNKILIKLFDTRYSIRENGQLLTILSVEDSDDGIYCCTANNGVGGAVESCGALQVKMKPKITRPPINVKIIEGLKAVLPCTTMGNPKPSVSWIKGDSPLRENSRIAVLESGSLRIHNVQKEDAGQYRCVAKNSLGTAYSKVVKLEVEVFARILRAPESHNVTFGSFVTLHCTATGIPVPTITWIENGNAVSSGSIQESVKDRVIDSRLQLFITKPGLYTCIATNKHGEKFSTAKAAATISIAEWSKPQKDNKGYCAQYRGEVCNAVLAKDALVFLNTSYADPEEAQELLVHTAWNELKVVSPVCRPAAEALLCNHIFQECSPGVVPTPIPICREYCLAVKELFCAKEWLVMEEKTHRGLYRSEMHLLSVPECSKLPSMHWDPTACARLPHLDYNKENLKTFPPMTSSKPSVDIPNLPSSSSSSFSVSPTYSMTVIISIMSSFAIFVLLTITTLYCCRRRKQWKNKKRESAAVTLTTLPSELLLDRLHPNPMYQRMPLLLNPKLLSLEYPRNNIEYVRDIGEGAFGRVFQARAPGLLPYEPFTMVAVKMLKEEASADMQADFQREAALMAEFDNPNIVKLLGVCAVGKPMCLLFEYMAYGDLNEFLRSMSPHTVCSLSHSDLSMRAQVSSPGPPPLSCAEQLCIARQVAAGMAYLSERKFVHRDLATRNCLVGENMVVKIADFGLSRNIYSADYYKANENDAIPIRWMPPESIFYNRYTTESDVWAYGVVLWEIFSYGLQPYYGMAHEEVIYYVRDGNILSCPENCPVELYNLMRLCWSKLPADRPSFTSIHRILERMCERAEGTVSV

[37] = molecular target: Mitogen-activated protein kinase kinase kinase 9 (Homo sapiens, UniProt P80192); assay: Inhibition of MAP3K9 (unknown origin)

N#CCNC(=O)c1ccc(-c2ccnc(Nc3ccc(N4CCOCC4)cc3)n2)cc1 [MOMELOTINIB]
< 1000 nM: IC50 [15] | IC50 [16] | IC50 [17] | IC50 [20] | IC50 [22] | IC50 [25] | IC50 [34] | IC50 [35] | IC50 [36] | IC50 [37]
1500 nM: IC50 (BaF3)
> 1000 nM: IC50 [1] | IC50 [3] | IC50 [6] | IC50 [13] | IC50 [14] | IC50 (SRSF protein kinase 3) | IC50 [21] | IC50 [23] | IC50 [26] | IC50 [28] | IC50 [29] | IC50 [31] | IC50 [32] | IC50 (Ephrin type-A receptor 3)
< 50%: inhibition [4] | inhibition [5] | inhibition [9] | inhibition [10] | inhibition [11] | inhibition [12] | inhibition [18] | inhibition [19] | inhibition [24] | inhibition [27]
> 50%: inhibition [2] | inhibition [7] | inhibition [30]
active: inhibition [8] Dose-Dependent Effect | inhibition [33] Dose-Dependent Effect
